Reference: paper PMC3034256 (Chemistry & biology, 2011)

Key:
PTP1B = molecular target: T1, PTP1B (Homo sapiens, UniProt P18031); test: PTP-catalyzed pNPP hydrolysis, PTP1B; type: biochemical
T1 sequence (P18031 1-435): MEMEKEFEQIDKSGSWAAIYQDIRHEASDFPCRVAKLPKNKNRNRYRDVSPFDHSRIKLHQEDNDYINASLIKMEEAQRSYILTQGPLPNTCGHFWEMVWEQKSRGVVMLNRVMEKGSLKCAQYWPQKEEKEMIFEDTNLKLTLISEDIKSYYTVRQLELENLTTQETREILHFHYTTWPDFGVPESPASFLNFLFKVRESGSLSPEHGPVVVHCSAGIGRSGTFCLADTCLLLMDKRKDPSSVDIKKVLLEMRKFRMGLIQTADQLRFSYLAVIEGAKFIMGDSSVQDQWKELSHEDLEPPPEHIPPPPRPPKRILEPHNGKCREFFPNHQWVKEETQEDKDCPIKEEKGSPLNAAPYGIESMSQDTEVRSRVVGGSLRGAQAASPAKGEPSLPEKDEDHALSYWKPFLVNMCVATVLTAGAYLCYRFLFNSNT
Procedure, shortened: (§1)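 pNPP hydrolysis was run at 25 °C in 50 mM 3,3-dimethylglutarate, pH 7.0, 1 mM EDTA, ionic strength 0.15 M (NaCl). pNPP was fixed at each enzyme's experimentally determined Km, and reactions were started with enzyme. They were quenched with NaOH and corrected with no-enzyme controls. p-Nitrophenol was read at 405 nm. IC50 was fitted from AI/A0 = IC50/(IC50+[I]).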

PP2A = details: biochemical assays; cited from earlier work
Cdc14A = molecular target: T2, Cdc14A (Homo sapiens, UniProt Q9UNH5); test: PTP-catalyzed pNPP hydrolysis, Cdc14A; type: biochemical
T2 sequence (Q9UNH5 1-594): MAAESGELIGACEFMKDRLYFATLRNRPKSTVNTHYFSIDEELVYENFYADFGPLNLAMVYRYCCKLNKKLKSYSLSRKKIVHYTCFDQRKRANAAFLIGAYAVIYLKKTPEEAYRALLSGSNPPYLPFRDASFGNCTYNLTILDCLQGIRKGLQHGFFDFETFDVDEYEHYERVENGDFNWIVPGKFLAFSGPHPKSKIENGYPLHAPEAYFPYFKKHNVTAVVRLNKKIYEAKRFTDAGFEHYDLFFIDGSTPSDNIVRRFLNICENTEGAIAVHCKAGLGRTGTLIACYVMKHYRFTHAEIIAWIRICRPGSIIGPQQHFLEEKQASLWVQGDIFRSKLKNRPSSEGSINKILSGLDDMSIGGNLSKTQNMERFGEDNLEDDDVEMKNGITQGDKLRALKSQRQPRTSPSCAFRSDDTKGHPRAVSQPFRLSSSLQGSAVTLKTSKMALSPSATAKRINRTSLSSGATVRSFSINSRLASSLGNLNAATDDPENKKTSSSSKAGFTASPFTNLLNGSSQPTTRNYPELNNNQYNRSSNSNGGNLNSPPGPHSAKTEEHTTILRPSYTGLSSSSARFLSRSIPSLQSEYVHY
Procedure, shortened: as §1

[1] = tested on: macrophage progenitor cells expressing MIEG3, wild-type SHP2, or SHP2/E76K; test: GM-CSF induced ERK1/2 activation in macrophage progenitors; type: cell-based; details: 2 µM for 2 hours, GM-CSF 50 ng/mL for 60 minutes
Procedure, shortened: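 Bone marrow low-density mononuclear cells were transduced (empty vector, wild-type SHP2 or SHP2/E76K), EGFP-sorted and grown 5 days in M-CSF 100 ng/mL to give macrophage progenitors. These were serum- and growth factor-starved 16 h, pretreated 2 h with DMSO or 2 µM test compound, then left unstimulated or given GM-CSF 50 ng/mL for 60 min. Extracts were immunoblotted for phospho-ERK1/2 and total ERK1/2.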

Lyp = molecular target: T3, Lyp (Homo sapiens, UniProt Q9Y2R2); test: PTP-catalyzed pNPP hydrolysis, Lyp; type: biochemical
T3 sequence (Q9Y2R2 1-807): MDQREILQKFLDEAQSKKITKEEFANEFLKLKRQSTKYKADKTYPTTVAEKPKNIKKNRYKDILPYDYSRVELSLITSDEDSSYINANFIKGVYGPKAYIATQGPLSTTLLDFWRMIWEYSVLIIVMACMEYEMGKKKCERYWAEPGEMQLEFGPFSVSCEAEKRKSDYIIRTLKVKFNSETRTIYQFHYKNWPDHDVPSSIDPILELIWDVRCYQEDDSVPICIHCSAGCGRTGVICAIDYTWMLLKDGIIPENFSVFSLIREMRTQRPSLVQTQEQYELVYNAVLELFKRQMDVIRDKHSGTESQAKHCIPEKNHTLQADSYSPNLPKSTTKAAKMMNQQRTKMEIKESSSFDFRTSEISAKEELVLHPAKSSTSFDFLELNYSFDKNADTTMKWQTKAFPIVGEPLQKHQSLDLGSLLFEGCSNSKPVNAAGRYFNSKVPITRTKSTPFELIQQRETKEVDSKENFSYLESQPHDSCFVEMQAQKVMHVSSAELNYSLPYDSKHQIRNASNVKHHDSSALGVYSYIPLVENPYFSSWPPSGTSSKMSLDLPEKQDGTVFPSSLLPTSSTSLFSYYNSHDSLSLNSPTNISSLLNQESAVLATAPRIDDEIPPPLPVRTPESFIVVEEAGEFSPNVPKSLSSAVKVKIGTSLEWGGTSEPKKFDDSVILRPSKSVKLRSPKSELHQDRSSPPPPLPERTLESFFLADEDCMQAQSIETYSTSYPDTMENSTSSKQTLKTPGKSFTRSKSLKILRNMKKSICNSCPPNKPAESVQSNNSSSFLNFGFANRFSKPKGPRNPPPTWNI
Procedure, shortened: as §1

VHR = VHR (Homo sapiens, UniProt P51452); test: PTP-catalyzed pNPP hydrolysis, VHR; type: biochemical
Procedure, shortened: as §1

panel of PTPs = test: Screen against a panel of PTPs at 10 µM; type: biochemical; details: 10 µM compound, pNPP, pH 7, 25 °C
[2] = tested on: transduced bone marrow LDMNCs (MIEG3, wild-type SHP2, SHP2/E76K); test: Methylcellulose colony assay, GM-CSF-stimulated monocytic differentiation; type: cell-based; details: 2 µM, GM-CSF 1 ng/mL, 7 days, all cell types
Procedure, shortened: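 Transduced, EGFP-sorted bone marrow low-density mononuclear cells were plated at 8000 cells/mL in 0.9% methylcellulose medium (IMDM, 2 mM glutamine, 80 µM β-mercaptoethanol, 30% FBS) with GM-CSF 1 ng/mL, ± 2 µM test compound. Cultures were kept at 37 °C, 5% CO2 for 7 days. Total colonies and CFU-GM vs CFU-M morphology were scored by light microscopy; n=2.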

Sequence of VHR (P51452 whole entry, species assumed): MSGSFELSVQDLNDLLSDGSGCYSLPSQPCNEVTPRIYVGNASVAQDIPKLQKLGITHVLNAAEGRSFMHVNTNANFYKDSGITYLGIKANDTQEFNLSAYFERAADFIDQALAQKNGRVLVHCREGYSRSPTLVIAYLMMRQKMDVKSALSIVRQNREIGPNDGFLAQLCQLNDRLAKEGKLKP

## C=C/C(=C/C(=O)C[C@H](C)C[C@@H](C)CC[C@H](O)[C@H](C)C(=O)C[C@@H](O)[C@H](C)[C@@H](C)OC(=O)C[C@@H](O)C1=C(C)C(=O)OC1=O)CC [TTN, tautomycetin]
PTP1B
  IC50: 41.2 ± 4.4 µM
PP2A
  inhibition of PP2A: low nM range
Cdc14A
  IC50: > 50 µM
[1]
  effect on ERK1/2 hyperactivation in SHP2/E76K-expressing cells: effectively inhibited
  effect on GM-CSF induced ERK1/2 activation: abrogated
Lyp
  IC50: 20 ± 2 µM
VHR
  IC50: > 50 µM
Panel of PTPs
  inhibition of the rest of the PTP panel (other than SHP2): < 30%
[2]
  effect on development of CFU-M: reduced in all cells types
